Results published in PubChem BioAssay AID623951 (Broad Institute, 2012).

Target: PvdQ acyl-homoserine lactone acylase (Pseudomonas aeruginosa LESB58)
Experiment: P. aeruginosa PvdQ acylase inhibitors, dose response, biochemical, fluorescence, plate reader, dry powder samples (AID 623951)
Settings: purified PvdQ, 4-MU laurate hydrolysis
In short: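 system = purified P. aeruginosa PvdQ | amount = PvdQ enzyme at 0.02 µM final | buffer or medium = Tris pH 8.0, NaCl, TCEP, Triton X-100 | probe or stimulus = 0.8 mM 4-MU laurate | timing = 30 min pre-incubation, 60 min reaction, RT | measured by = 4-methylumbelliferone fluorescence, excitation 303–367 nm, emission 440–460 nm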

Structure (SMILES) | AC50 [nM]
Cc1ccc(C(C#N)c2ccccc2OC(F)(F)F)nc1C#N (stereo unspecified) | 467
N#CC(c1ccc(C(F)(F)F)cc1)c1cccc(C(F)(F)F)n1 (stereo unspecified) | 43.4
N#CC(c1ccc(Cl)cc1)c1cccc(C(F)(F)F)n1 (stereo unspecified) | 11.1
CCCCC(C#N)c1ccccc1OC(F)(F)F (stereo unspecified) | 1300
N#CC(c1ccc(F)cc1)c1ccc(C(F)(F)F)c(Cl)n1 (stereo unspecified) | 398
N#Cc1cccc(C(C#N)c2ccc(Cl)cc2)n1 (stereo unspecified) | 138
CCCC(C#N)c1ccc(Cl)cc1 (stereo unspecified) | 99.4
CCCCC(C#N)c1ccc(C(F)(F)F)cc1 (stereo unspecified) | 182
N#CC(c1cccc(C(F)(F)F)n1)c1ccccc1OC(F)(F)F (stereo unspecified) | 1530
Cc1ccc(C(C#N)c2ccc(Cl)cc2)nc1C#N (stereo unspecified) | 221
CC(C#N)(c1ccc(Cl)cc1)c1ccc(C(F)(F)F)cn1 (stereo unspecified) | 5630
COc1cccc(C(C#N)c2ccc(F)cc2)n1 (stereo unspecified) | 240
N#CC(c1cccc(C(F)(F)F)n1)c1ccc(Cl)cc1F (stereo unspecified) | < 3
N#CC(c1ccc(C(F)(F)F)c(Cl)n1)c1ccc(Cl)cc1Cl (stereo unspecified) | 831
CCCCC(C#N)c1ccc(Cl)cc1 (stereo unspecified) | 118
N#CC(c1ccc(Cl)cc1)c1ccc(Cl)cn1 (stereo unspecified) | 62.8
N#Cc1cccc(C(C#N)c2ccccc2OC(F)(F)F)n1 (stereo unspecified) | 1340
N#CC(c1ccc(C(F)(F)F)cc1)c1cccc(Cl)n1 (stereo unspecified) | 287
CCCCC(C#N)c1ccc(Cl)cc1Cl (stereo unspecified) | 75.6
Cc1ccc(C(C#N)c2ccc(F)cc2)nc1C#N (stereo unspecified) | 142
N#CC(c1ccc(Cl)cc1Cl)c1ncccc1Cl (stereo unspecified) | 279
N#Cc1cccc(C(C#N)c2ccc(Cl)cc2Cl)n1 (stereo unspecified) | 380
N#CC(c1ccc(C(F)(F)F)c(Cl)n1)c1ccccc1OC(F)(F)F (stereo unspecified) | 433
N#CC(c1ccc(F)cc1)c1cccc(C(F)(F)F)n1 (stereo unspecified) | 11.7
N#CC(c1ccc(C(F)(F)F)cc1)c1ccc(C(F)(F)F)c(Cl)n1 (stereo unspecified) | 1390
N#CC(c1ccc(Cl)cc1)c1ncccc1Cl (stereo unspecified) | 5.76
Cc1ccc(C(C#N)c2ccc(Cl)cc2)nc1 (stereo unspecified) | 271

Continued, values first:

AC50 [nM] | Structure (SMILES)
140 | N#Cc1cccc(C(C#N)c2ccc(Cl)cc2F)n1 (stereo unspecified)
77 | N#CC(c1cccc(Cl)n1)c1ccc(Cl)cc1F (stereo unspecified)
258 | N#CC(CC1CC1)c1ccc(Cl)cc1 (stereo unspecified)
20.2 | CCCCC(C#N)c1ccc(F)cc1 (stereo unspecified)
2660 | N#Cc1ccc(C(C#N)c2ccc(Cl)cc2)nc1 (stereo unspecified)
802 | N#CC(c1ccc(C(F)(F)F)c(Cl)n1)c1ccc(Cl)cc1F (stereo unspecified)
121 | CC(C)CC(C#N)c1ccc(Cl)cc1 (stereo unspecified)
457 | CCCCC(C#N)c1ccc(Cl)cc1F (stereo unspecified)
2700 | N#Cc1ccc(C(C#N)c2ccc(Cl)cc2Cl)nc1 (stereo unspecified)
414 | N#CC(c1ccc(Cl)cc1)c1ccc(C(F)(F)F)c(Cl)n1 (stereo unspecified)
203 | N#CC(c1cccc(Cl)n1)c1ccc(Cl)cc1Cl (stereo unspecified)
138 | Cc1cccc(C(C#N)c2ccc(Cl)cc2)n1 (stereo unspecified)
936 | N#CC(c1cccc(Cl)n1)c1ccccc1OC(F)(F)F (stereo unspecified)
546 | N#CC(c1ccc(Cl)cc1)c1ccc(C(F)(F)F)cn1 (stereo unspecified)
